We go through 72 compounds from ChEMBL document CHEMBL4513216, “Probing the Open Global Health Chemical Diversity Library for Multistage-Active Starting Points for Next-Generation Antimalarials” (ACS Infect Dis, 2020).

This data set is described as follows: Toxicity liver stage against HepG2, at 10uM. Format: cell-based. Also on record: test concentration 10 uM, cell line HepG2-A16-CD81EGFP. The conditions noted are these: human, HepG2-A16-CD81EGFP cells; read-out: INHIBITION
The essentials:
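Uninfected HepG2-A16-CD81EGFP cells, 3 × 10^3 per well, 1536-well, plated on prespotted compound at 10 μM final, parasite-free screening media added to match infected plates; puromycin 10 μM positive, DMSO 0.5% negative; run in parallel with 48 h PbLuc assay at 37 °C, 5% CO2; viability by CellTiter-Glo luminescence, normalized to controls.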
As to `CC(C)c1nn(CC(=O)N2CCCC2)c(=O)c2c1cnn2C(C)(C)C`, the cytotoxicity at 10 µM was 1.12%.

With `Cn1cccc1C(O)CNC(=O)c1ccc2nsnc2c1` (configuration not stated), the cytotoxicity at 10 µM turned out to be 4.4%.

Regarding `CCN(CC)[C@@H]1CN(S(=O)(=O)c2cn(C)cn2)[C@@H]2CCCO[C@H]12`, the cytotoxicity at 10 µM was -147%.

Turning to `O=C(NC1CC1)N1CCc2ccc(=O)n(CC3CC3)c2CC1`, the cytotoxicity at 10 µM is -4.63%.

For `CC(C)N1CCc2onc(Cn3cccn3)c2C1`, the cytotoxicity at 10 µM is 5.44%.

For `CCS(=O)(=O)N1CCc2onc(CNc3ncccn3)c2C1`, the cytotoxicity at 10 µM was -0.748%.

Take `N#Cc1cc(C#N)c(SCC(=O)NCc2ccc(F)cc2)nc1N`: the cytotoxicity at 10 µM was 0.0723%.

For `COc1ccccc1C1Cn2ccnc2CN1Cc1c[nH]nc1C` (configuration not stated), the cytotoxicity at 10 µM is -3.85%.

With `CC(=O)N1CCn2c(nnc2C2CCCCN2C(C)=O)C1` (configuration not stated), the cytotoxicity at 10 µM was -28.1%.

As for `Cc1ccc2nc(C(=O)N3CCCC[C@]4(C)NC(=O)CCC[C@H]34)cn2c1`, the cytotoxicity at 10 µM was -9.99%.

Take `CC(C(=O)N1CCOCC1)S(=O)(=O)Cc1noc(C(C)(C)C)n1` (configuration not stated): the cytotoxicity at 10 µM was -14.2%.

Regarding `c1ccc(-c2nnc3n2CCN(c2nc(C4CC4)ns2)C3)cc1`, the cytotoxicity at 10 µM came out at 0.38%.

On to `OC(CNCCc1nnc2ccccn12)c1ccc(F)c(F)c1` (configuration not stated), for which the cytotoxicity at 10 µM was 2.52%.

On to `CN(C)c1ccc(NC(=O)c2cccc(N(C)C)c2)nc1`, for which the cytotoxicity at 10 µM turned out to be 23.3%.

On to `Cc1noc(CNC(=O)NCCOc2ccc(Cl)cc2)n1`, for which the cytotoxicity at 10 µM was 1.92%.

Take `Cc1ccc(C)c(C(=O)NC2CCC(N3C(=O)CCC3=O)CC2)c1` (configuration not stated): the cytotoxicity at 10 µM is 3.38%.

In the case of `Cc1nn(C(C)(C)C)c(=O)n1CC(=O)NCC(F)(F)F`, the cytotoxicity at 10 µM is -1.32%.

Regarding `COc1ncccc1CNC(=O)c1csc(Br)c1`, the cytotoxicity at 10 µM was -8.03%.

As for `CNS(=O)(=O)Cc1cccc(CNc2ccc(C#N)cn2)c1`, the cytotoxicity at 10 µM is -11.2%.

For `CCC(C)(NCC(=O)NC(=O)NC)c1nc(C)cs1` (configuration not stated), the cytotoxicity at 10 µM was -4.36%.

Turning to `Cn1ccnc1CNc1c(F)cccc1-n1cccn1`, the cytotoxicity at 10 µM was -5.2%.

As for `CCOc1cccc(NC(=O)c2cscn2)n1`, the cytotoxicity at 10 µM is -3.59%.

Regarding `CCN(C)c1ccc(CNC(=O)c2cc(C(N)=O)cs2)cc1F`, the cytotoxicity at 10 µM was 6.36%.

Regarding `CCSc1ccc(NC(=O)NC(C)c2ccncc2)cn1` (configuration not stated), the cytotoxicity at 10 µM was -5.14%.

With `NC(=O)CCSCc1cc(Br)cc2cccnc12`, the cytotoxicity at 10 µM was -7.68%.

For `COC(=O)c1cccc(CNC(=O)c2cc(C(C)C)n(C)n2)c1`, the cytotoxicity at 10 µM was -3.26%.

Turning to `Cc1cc(C)n(CC(=O)NC2CCCCNC2=O)n1` (configuration not stated), the cytotoxicity at 10 µM was -14.7%.

For `CN(Cc1nc(N)nc(N(C)C)n1)Cc1cccc2ccccc12`, the cytotoxicity at 10 µM was 0.554%.

Take `Cn1cc(C2CCCN2c2ncnc3[nH]ccc23)cn1` (configuration not stated): the cytotoxicity at 10 µM was -9.59%.

On to `OC(CNc1ccc(Cl)cn1)CN1CCOCC1` (configuration not stated), for which the cytotoxicity at 10 µM was 4.15%.

As for `Cc1noc(C)c1CN(C)C(=O)NC(C)c1cccs1` (configuration not stated), the cytotoxicity at 10 µM was 1.41%.

On to `CC(C)N(C(=O)CCc1ccco1)C1CCOCC1`, for which the cytotoxicity at 10 µM is -5.63%.

With `N#CC(Sc1nnnn1C1CCOCC1)C1CCCCC1` (configuration not stated), the cytotoxicity at 10 µM worked out at 21.7%.

For the compound `O=C(NCCOc1ccc(F)c(F)c1)NCc1cccc(CO)c1`, the cytotoxicity at 10 µM was -8.86%.

`CC(=O)c1ccccc1NC(=O)CCN1CCSCC1`: the cytotoxicity at 10 µM is -7.88%.

On to `Cc1nnc(SCCNC(=O)CC2CCc3ccccc32)s1` (configuration not stated), for which the cytotoxicity at 10 µM is -3.13%.

Consider `COC(=O)N1CCC(Oc2ccc(C(=O)NCCN(C)C)cc2Cl)CC1`, for which the cytotoxicity at 10 µM was -6.34%.

Turning to `CCOc1cccc(C(=O)N2CCC3(CC2)[C@H](O)C[C@@H]3OC)c1`, the cytotoxicity at 10 µM came out at 2.01%.

Regarding `Cc1n[nH]c(C)c1CCc1n[nH]c(=O)n1Cc1cccs1`, the cytotoxicity at 10 µM was -146%.

Consider `Cc1cc2cccc(C(=O)N3CC[C@](C)(O)[C@H](C)C3)c2o1`, for which the cytotoxicity at 10 µM came to 4%.

Take `CC(C)OC(C)c1nnc(SCC(=O)O)n1-c1ccc(F)cc1F` (configuration not stated): the cytotoxicity at 10 µM is -11.6%.

With `Cc1ccc2cc(C3(O)CCN(C(=O)[C@@H]4CCCCN4)CC3)ccc2n1`, the cytotoxicity at 10 µM was -0.456%.

As for `COCc1noc(CCNc2ncnc3c2CCNCC3)n1`, the cytotoxicity at 10 µM was -5.59%.

Turning to `CC(=O)N1CCC(C(=O)NC2CC(C)(C)Oc3cc(C)ccc32)CC1` (configuration not stated), the cytotoxicity at 10 µM is -5.41%.

`O=C(c1ccco1)N1CCc2c(nc(-c3ccncc3)[nH]c2=O)C1`: the cytotoxicity at 10 µM came out at 10.4%.

Consider `Cc1ccc(C)c2c(C)c(C(=O)NCCCn3cnnc3)[nH]c12`, for which the cytotoxicity at 10 µM stood at 6.28%.

As for `O[C@H]1[C@H](n2cc(CN3CCCC3)nn2)c2ccccc2C12CCNCC2`, the cytotoxicity at 10 µM is -3.76%.

In the case of `COCc1cc(NCCc2ccc(F)cc2)n2nccc2n1`, the cytotoxicity at 10 µM is -12.6%.

For the compound `Cc1nccn1CCC1CCCCN1Cc1ccncc1` (configuration not stated), the cytotoxicity at 10 µM is 35.2%.

Take `Cc1cc(I)c2c(c1)C(=O)C(CN1CCCC1)(CN1CCCC1)CO2`: the cytotoxicity at 10 µM was -6.86%.

Regarding `Cc1ccc(O)c(C(=O)N2CCOCC2c2c(C)nn(C)c2C)c1` (configuration not stated), the cytotoxicity at 10 µM was -8.53%.

For the compound `CC(NC(=O)NCc1ccoc1)c1ccc2c(c1)CC(=O)N2` (configuration not stated), the cytotoxicity at 10 µM is -1.82%.

Consider `O=C(CN1CCOC(CNc2cccnn2)C1)N1CCCCC1` (configuration not stated), for which the cytotoxicity at 10 µM was 5.18%.

On to `COC1CCN(C(=O)Cc2csc(-c3ccccc3)n2)CC1`, for which the cytotoxicity at 10 µM is -6.75%.

Consider `O=C(CN1CCCC1Cn1cccn1)NCCC1=CCCCC1` (configuration not stated), for which the cytotoxicity at 10 µM is -2.78%.

Take `CCc1ncc(C(=O)N2CCC(Nc3ccc(C)nn3)CC2)s1`: the cytotoxicity at 10 µM is -7.94%.

In the case of `OC(COCc1ccco1)CN1CCc2c(ncn2C2CC2)C1` (configuration not stated), the cytotoxicity at 10 µM is -0.885%.

In the case of `Cc1nn(C)c(N(C)C)c1CNCc1ccnc(N2CCCCC2)c1`, the cytotoxicity at 10 µM was -9.32%.

Take `CC(C)CCCNC(=O)Nc1ccc(Cl)c(C(N)=O)c1`: the cytotoxicity at 10 µM was -0.252%.

For `CC(C)c1nc2c(n1C)CCN(CC(=O)Nc1cccnc1)C2`, the cytotoxicity at 10 µM is -9.52%.

As to `O=C(NCC(c1ccc(F)cc1)N1CCOCC1)Nc1cn[nH]c1` (configuration not stated), the cytotoxicity at 10 µM was -15%.

For the compound `COc1cccc(-c2nc(CNC(C)Cn3cccn3)cs2)c1` (configuration not stated), the cytotoxicity at 10 µM was -6.31%.

For `Cc1ccc(C(=O)NCCNc2ncccc2C#N)c(=O)[nH]1`, the cytotoxicity at 10 µM is -7.44%.

Regarding `CCO[C@H]1CCN(S(=O)(=O)c2cn(C)cn2)[C@H]1Cc1ccccc1`, the cytotoxicity at 10 µM was determined as 7.95%.

As to `Fc1cnc(N2CCc3nnc(COc4ccccn4)n3CC2)nc1`, the cytotoxicity at 10 µM is 8.13%.

`CCS(=O)(=O)NC[C@]12COC[C@H]1CN(CCc1ccccc1)C2`: the cytotoxicity at 10 µM turned out to be 6.07%.

Turning to `CN(C)CCN1CCCC12CCN(C(=O)c1ccncc1)CC2`, the cytotoxicity at 10 µM is 6.29%.

In the case of `O=S(=O)(C1CC1)N1CC[C@H]2OCC[C@@]2(COc2ncccc2F)C1`, the cytotoxicity at 10 µM is -150%.

Consider `CCOCC1CN(S(=O)(=O)N(C)C)Cc2cnn(CC3CC3)c21` (configuration not stated), for which the cytotoxicity at 10 µM was 12%.

On to `CCCS(=O)(=O)N1C[C@@H]2CN(Cc3ccoc3)CCO[C@@H]2C1`, for which the cytotoxicity at 10 µM was -117%.

Take `CN1CCOCC2(CCCN(C(=O)c3cn(C)cn3)C2)C1` (configuration not stated): the cytotoxicity at 10 µM stood at 8.47%.

With `COCCOC(=O)N1C[C@@H]2CC[C@H]1CN(C1Cc3ccccc3C1)C2`, the cytotoxicity at 10 µM amounted to 1.06%.
